Compound activity from PubChem.
Rows were chosen to be rich in hits. Some 3.7% of all compounds tested hit in one or more screens of this group.
KCNK9 block – human KCNK9 channel inhibition; Q9NPC2; HEK293 KCNK9, FluxOR thallium flux fluorescence; hits give low values; B-score at 10 µM; 310,000 compounds, 1.2% hits; AID 488922;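 active = ratio B-score over 3 SD below the library mean, with starting fluorescence within 5 SD of its mean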;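 also: negative B-score means less thallium flux so channel inhibition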
Target sequence (Q9NPC2 whole entry, looked up): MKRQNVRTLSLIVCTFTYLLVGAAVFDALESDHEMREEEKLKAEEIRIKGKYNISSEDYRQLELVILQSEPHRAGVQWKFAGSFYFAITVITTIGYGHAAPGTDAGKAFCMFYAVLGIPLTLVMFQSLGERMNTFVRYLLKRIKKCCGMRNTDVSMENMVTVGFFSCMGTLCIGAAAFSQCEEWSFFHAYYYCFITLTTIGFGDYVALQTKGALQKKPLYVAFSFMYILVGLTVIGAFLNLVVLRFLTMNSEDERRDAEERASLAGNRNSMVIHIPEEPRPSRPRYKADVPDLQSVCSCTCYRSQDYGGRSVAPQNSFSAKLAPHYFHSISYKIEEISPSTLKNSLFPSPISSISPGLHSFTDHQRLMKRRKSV
KCNQ1 block – blocks the human KCNQ1 potassium channel. B-score at 10 µM. 310,000 compounds, 1.3% hits. P51787. CHO-K1 KCNQ1, FluxOR thallium flux fluorescence; hits give high values;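 active = compounds whose thallium flux B-score, printed positive for inhibition, exceeds three library SD while starting fluorescence stays within three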;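 also: channel opened by potassium depolarization with thallium stimulus after 20 min compound exposure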
Kir21 block – blocks the mouse Kir2.1 inward-rectifier potassium channel. HEK293-Kir2.1, FluxOR thallium flux fluorescence; hits give low values. B-score at 10 µM. 310,000 compounds, 0.85% hits. P35561;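 active = fluorescence ratio B-score at or below minus 3 SD of library scores, with starting-brightness B-score within 2 SD, cut at about -4.2 in these data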;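 also: channel flux triggered by added potassium and thallium sulfate stimulus; B-score of peak minus minimum fluorescence over baseline after thallium stimulus; more negative B-score means stronger Kir2.1 block with less thallium influx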
KCNQ1 act – human KCNQ1 channel potentiation or activation; B-score at 10 µM; AID 2648; CHO-K1 KCNQ1, thallium flux FluxOR fluorescence; hits give high values; P51787; 310,000 compounds, 0.35% hits;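 active = fluorescence ratio B-score, a plate-corrected score, at least three library SD, with initial intensity B-score within 5 SD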
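Test system: CHO-K1 cells stably expressing KCNQ1 / Medium: assay buffer / Also added: depolarizing K+/Tl+ stimulus, K2SO4 and Tl2SO4 each 12.5 mM in 5x stock / Incubation: 90 min dye loading and 20 min compound exposure, both at room temperature / Signal: thallium influx via FluxOR fluorescence, kinetic imaging / Evaluation: B score of baseline-normalized fluorescence ratio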
KCNK3 inh – human KCNK3 channel inhibition, primary screen; 340,000 compounds, 0.84% hits; B-score at 10 µM; CHO-KCNK3 thallium flux, FluxOR fluorescence; hits give low values;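 active = B-score under library mean minus 4 SD, starting fluorescence ratio at most library mean plus 5 SD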;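 also: more negative B-score means stronger inhibition of thallium flux through KCNK3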
hERG protect – hERG (human) protection from proarrhythmic block; CHO-hERG, FluxOR thallium flux, dofetilide IC70 present; activation (rescue from dofetilide block), less the hit threshold, % at 10 µM; 310,000 compounds, 0.51% hits; AID 1511;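 active = activation above the mean of controls blocked by dofetilide plus 5 SD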;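 also: thallium influx through hERG after potassium depolarization seen as dye fluorescence rise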
KCNK9 inh conf – confirmation of human KCNK9 potassium channel inhibitors; shares compounds with KCNK9 block; 4,900 compounds, 43% hits; inhibition, % at 10 µM; AID 492992; HEK293 KCNK9 cells, FluxOR thallium flux fluorescence;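 active = thallium signal inhibited by more than 5 SD of the compound-free buffer control wells, on both duplicate plates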;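 also: 0% = assay buffer control wells without compound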
Kir2-1 spec – tests whether KCNK9 modulators also affect mouse Kir2.1; shares compounds with KCNK9 block; Kir2.1 cells, FluxOR thallium flux fluorescence; inhibition, % at 10 µM; 4,900 compounds, 4% hits; AID 492993;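 active = thallium signal drop more than 5 SD beyond the mean of the no-compound control wells, seen in both duplicate plates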;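 also: signal is fluorescence rise after thallium addition divided by baseline fluorescence; plate controls were assay buffer only for no effect and full block by chlorpromazine control for full effect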
HEK293 Tl ctr – second counter-screen for KCNK9 modulators: effect in non-induced cells; shares compounds with KCNK9 block; inhibition, % at 10 µM; AID 492997; 4,900 compounds, 40% hits; non-induced KCNK9-HEK293, FluxOR thallium flux;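 active = thallium signal drop beyond 5 SD of the untreated control mean, on both duplicate plates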;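 also: plate controls were buffer only IC0 wells for no effect and SID17386958 at its maximal inhibitory level for full effect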
Numbers without * were called inactive; i = inactive; / = not tested or not shown.

SMILES	KCNK9 block	KCNQ1 block	Kir21 block	KCNQ1 act	KCNK3 inh	hERG protect	KCNK9 inh conf	Kir2-1 spec	HEK293 Tl ctr
O=C(CNC(=O)c1ccc(Br)o1)NC1CCCCC1	i	i	1.46	i	i	-11.7	/	/	/
Cc1noc(C(=O)Nc2cccc(Cl)c2)c1Cl	i	i	-0.3	i	i	-4.2	/	/	/
CCCN(CCC)C(=O)COc1cc(=O)n(CC)c2ccccc12	i	i	0.03	i	i	-4.9	/	/	/
COc1ccc(C2c3ccc4ccccc4c3Oc3ncn(CCO)c(=N)c32)cc1OC (stereo not drawn)	i	i	-1.75	i	i	-10.4	/	/	/
Cc1ccc(Nc2nc3ccccc3nc2-n2nc(C)cc2C)cc1	-9.76*	i	0.91	i	i	-10.4	57.0%*	i	31.5%*
CCN1CCN(CCCNC(=O)c2cc3c(s2)-c2ccccc2OC3)CC1	i	i	-1.47	i	i	-10.6	/	/	/
CCOc1ccc(/C=C2\SC(=S)NC2=O)cc1OC	i	i	1.19	i	i	-11.7	/	/	/
CCCCn1c(SCC(=O)N(CC)C2CCS(=O)(=O)C2)nc2cc(S(N)(=O)=O)ccc21 (stereo not drawn)	i	i	0.18	i	i	-12.7	/	/	/
CC(=O)c1cc(CC=C(C)C)c(O)cc1O	-8.65*	i	1.18	i	i	-9.8	27.0%*	i	i
Cn1nnc(NC(=S)NC(=O)c2cc(Cl)ccc2Cl)n1	i	i	1.14	i	i	-7.3	/	/	/
CCCN(CC(=O)Nc1ccccc1C)C(=O)Cc1n[nH]c(=O)c2ccccc12	/	/	/	/	i	/	/	/	/
O=C(Nc1ccccc1)OCCCCOC(=O)Nc1ccccc1	/	/	/	/	i	/	/	/	/
Cc1ccc2cc(CN(Cc3ccco3)C(=O)NCc3ccccc3)c(=O)[nH]c2c1C	i	i	-0.27	i	i	-5.1	/	/	/
O=C(CN(Cc1ccccc1Cl)S(=O)(=O)c1ccc(Cl)cc1)N/N=C/c1ccc(C(=O)O)cc1	i	i	1.23	i	i	-28.0	/	/	/
CCCn1c(=S)[nH]c2ccccc2c1=O	i	i	0.64	i	i	0.5	/	/	/
Clc1ccccc1CN(Cc1ccco1)Cc1nnnn1C1CCCC1	-9.87*	i	-2.9	i	i	-4.9	59.5%*	47.0%*	41.0%*
COc1ccc(C(c2nnnn2Cc2cccs2)N2CCN(c3ccccc3F)CC2)cc1 (stereo not drawn)	-11.7*	i	-1.07	i	i	-4.7	28.5%*	i	38.5%*
Oc1ccc(N=Nc2ccc3c(c2)OCCO3)c2ncccc12	i	i	1.14	15*	i	29.5*	i	i	i
CN(C)C(=O)c1ccc(NC(=O)c2ccc(-c3ccc(Cl)cc3)o2)cc1	i	i	-1.5	i	i	-6.9	/	/	/
c1ccc(-c2nn[nH]n2)nc1	i	i	-0.43	i	i	-6.8	/	/	/
CCOC(=O)C1(CCOc2ccccc2)CCN(Cc2cc(OC)ccc2OC)CC1	i	i	-0.18	i	i	-12.4	i	i	i
CCN(CC)C(=O)Oc1ccc2c(c1)O/C(=C\c1ccco1)C2=O	i	i	0.08	i	i	-11.8	/	/	/
COc1cccc(/C(C)=N/N=C(\C)c2cccc(OC)c2)c1	-14*	i	0.67	i	i	-5.6	60.5%*	i	i
CN(Cc1c(C(=O)N(C)Cc2ccccc2)nc2ccccn12)CC1Cc2ccccc2O1 (stereo not drawn)	i	i	-2.11	i	i	-13.0	/	/	/
CCCCSc1nc(SCC(=O)NCc2ccco2)c2c3c(sc2n1)COC(C)(CC)C3 (stereo not drawn)	i	i	-1.31	i	i	-21.3	i	i	i
SMILES	KCNK9 block	KCNQ1 block	Kir21 block	KCNQ1 act	KCNK3 inh	hERG protect	KCNK9 inh conf	Kir2-1 spec	HEK293 Tl ctr
CN(c1ccccc1)S(=O)(=O)c1cccc(NC(=O)CSc2n[nH]c(N)n2)c1	i	i	-0.79	i	i	-21.7	i	i	i
Cc1cccc(C)c1NC(=O)CNC(=O)Cc1ccccc1[N+](=O)[O-]	i	i	-0.22	i	i	-3.9	/	/	/
Cc1ccc(CN2C(=O)C(Cc3ccccc3)Nc3ncnc(N4CCCCC4)c32)cc1 (stereo not drawn)	-13.7*	i	1.61	i	i	-8.5	64.5%*	i	38.0%*
COc1ccc(NS(=O)(=O)c2ccc(C)c(C(=O)N3CCCCCCC3)c2)cc1	i	i	-1.04	i	i	-11.0	/	/	/
O=C1C(Cl)=C(O)C2(Cl)C(Cl)=C(Cl)C12Cl (stereo not drawn)	/	/	/	/	i	/	/	/	/
COc1ccc(C2Nc3cc(OC)ccc3-n3cccc32)cc1 (stereo not drawn)	i	i	0.43	i	i	-10.1	i	i	i
Cc1ccccc1COc1ccc(/C=N/NC(=O)c2nnn(-c3nonc3N)c2CN2CCC(C)CC2)cc1	i	i	0.57	i	i	-4.0	i	i	i
CCN(CC)S(=O)(=O)c1ccc(N2CCOCC2)c(NC(=O)c2cc3ccccc3oc2=O)c1	-11.6*	i	0.42	i	i	-1.1	55.0%*	i	i
O=C(O)CCN1C(=O)c2ccc(NC(=O)C(c3ccccc3)c3ccccc3)cc2C1=O	i	i	0.33	i	i	-11.7	/	/	/
CN(C(=S)Nc1ccc(Oc2ccccc2)cc1)C1CCCCC1	i	i	0.15	i	i	-7.2	i	i	i
C=CCNc1nc(Cl)nc(Nc2ccc([N+](=O)[O-])cc2)n1	i	i	0.21	i	i	-2.4	/	/	/
CCN(c1ccccc1)S(=O)(=O)c1cc([N+](=O)[O-])ccc1N	-10.6*	i	-6.98*	i	i	-8.3	41.0%*	31.0%*	33.0%*
O=C(CSc1nc(-c2ccccc2Cl)ns1)c1ccc(Cl)cc1	-12.3*	i	-1.2	i	i	1.2	46.0%*	i	43.0%*
C[C@@H]1[C@H]2[C@@H]3CC[C@@H](C3)[C@H]2CN[C@H]1c1cn(Cc2ccccc2)c2ccccc12	/	/	/	/	i	/	/	/	/
Cc1ccc(NC(=O)CN(C)C(=O)CNC(=O)c2sc3ccccc3c2Cl)cc1	i	i	-0.03	i	i	-21.4	/	/	/
Cc1ccc(NC(=O)c2cc(C)n(-c3cccc(C)c3)c2C)cc1	i	i	0.15	i	i	-11.1	/	/	/
O=C(O)C(c1ccccc1)N1C(=O)/C(=C\c2ccc(-c3ccccc3Cl)o2)SC1=S (stereo not drawn)	i	i	3.8	i	i	-12.4	i	i	i
